Like-named read-outs stand apart in the source and are kept apart here.
Legend:
[1] = system: PfMDR1 mutant lines versus parental ABS parasites (Dd2-B2, FCB); test: Drug susceptibility profiling of HHQ-resistant lines in ABS parasites; assay type: cell-based, Plasmodium falciparum; conditions: for changes in susceptibility: all three lines: PfMDR1^edF1072L, PfMDR1^selY290F; for fold increased susceptibility compared to wild-type Dd2-B2: GNF-Pf-5668-3C4D2 line (four pfmdr1 copies + F1072L (AB 69%)); for susceptibility in GNF-Pf-5668-3C4D2 compared to PfMDR1^edF1072L: i.e. higher IC50 values
[2] = system: P. berghei ANKA MRA868 GAMs, Anopheles stephensi mosquitoes; test: In vivo transmission-blocking effect; design: species or system P. berghei in CD-1 mice; conditions: mice given two doses 12 h apart: 100 mg/kg GNF compounds, 30 mg/kg DHA
Dd2-B2 late rings = test: Hb endocytosis by Western blot; assay type: cell-based, Plasmodium falciparum; conditions: 5′ the IC50 for 5 h, normalized to DMSO control
In short: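 Sorbitol-synchronized parasites were exposed to test compound at 5x IC50 for 5 h, starting at the late ring stage. Lysates were blotted to nitrocellulose and probed overnight at 4°C with rabbit anti-human Hb (1:5,000) and anti-β-actin (1:2,000). Detection was by ECL. Hb band intensities were normalized to β-actin and compared with untreated controls. Repeated on 3–4 independent occasions.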

[3] = system: female gametes from stage V GAMs; test: Dual gamete formation assay, female gamete formation; assay type: cell-based, Plasmodium falciparum; conditions: for IC50: Plasmodium falciparum, 24 h
[4] = system: compound-exposed Pf GAMs in Anopheles stephensi mosquitoes; test: Membrane-feeding assay with A. stephensi mosquitoes; assay type: in vivo, Plasmodium falciparum; conditions: for reduction in oocyst density per infected mosquito midgut: GAMs pre-treated at 3x late-stage IC50; for reduction in infection prevalence (percentage of infected mosquitoes): GAMs pre-treated at 3x late-stage IC50, 3 days, then 4 days without compound
In short: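 Day-12 gametocytes were treated 3 days at 1x or 3x their late-stage IC50, with compound refreshed daily, then held 4 days without compound. Controls were 0.25% DMSO and methylene blue at 3x. Stage V cultures (50% Hct, 0.01–0.16% parasitemia) were membrane-fed for 30 min to A. stephensi, kept at 26°C and 78% RH. Midguts were dissected on day 7–8, stained with mercurochrome and oocysts counted blind. Prevalence is the percentage of mosquitoes with at least one oocyst.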

[5] = system: male gametes from stage V GAMs; test: Dual gamete formation assay, male gamete formation; assay type: cell-based, Plasmodium falciparum; conditions: for IC50: Plasmodium falciparum, 24 h
[6] = system: PfMDR1^selY290F parasites; test: Heme fractionation assay; assay type: cell-based, Plasmodium falciparum; conditions: MQ with increasing concentrations; LMF at 1–2′ IC50
In short: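 Early ring-stage, sorbitol-synchronized parasites were exposed to test compound at 0.1, 0.25, 0.5, 1 and 2x the ABS IC50. Heme species were fractionated and normalized to the number of cells analyzed, counted by flow cytometry of an aliquot. Significance was tested by two-tailed t-tests.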

Dd2-B2 parasites = test: Heme fractionation assay; assay type: cell-based, Plasmodium falciparum; conditions: for heme fractionation effect compared to untreated controls: 0.1 to 2′ IC50
[7] = system: NF54^Pfs16 early-stage GAMs; test: Luciferase-based early-stage gametocyte inhibition assay; assay type: cell-based, Plasmodium falciparum; conditions: in words
In short: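 Gametocytes on day 1 of gametocytogenesis were set at 10% parasitemia and 0.5% Hct. They were kept in medium with 50 mM N-acetyl-D-glucosamine, refreshed daily. Compound was added at 0.4% DMSO final. Controls were DMSO (0% inhibition) and 5 μM puromycin (100% inhibition). After 72 h at 37°C in 5% O₂/5% CO₂/90% N₂, Steadylite was added, followed by 60 min lysis at room temperature and a luminescence read. Potency used serial dilutions up to 40 μM, three per log, on two independent occasions.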

[8] = system: Dd2 (multidrug-resistant) ABS parasites; test: Imaging-based asexual blood stage high-throughput assay; assay type: cell-based, Plasmodium falciparum; conditions: read-out: ABS IC50; multidrug-resistant Dd2, 72 h
[9] = system: HEK293 human embryonic kidney cell line; test: HEK293 cytotoxicity; assay type: cell-based; conditions: at 40 μM, 72 h
In short: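 Cells were grown in DMEM with 10% fetal calf serum and seeded at 2,000 cells/well, then left overnight at 37°C in 5% CO₂ to adhere. Test compound was added as a serial dilution with a maximum of 40 μM, at 0.4% DMSO final, for 72 h. Medium was then replaced with serum-free DMEM containing 44 μM resazurin for 4–6 h. Fluorescence was read at 530/595 nm. Two biological replicates.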

[10] = system: NF54^Pfs16 late-stage GAMs; test: Image-based late-stage gametocyte inhibition assay; assay type: cell-based, Plasmodium falciparum; conditions: in words
In short: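 Day-8 stage IV gametocytes were MACS-purified and set at 10% parasitemia and 0.1% Hct, with 0.4% DMSO final. They were incubated 72 h at 37°C in 5% O₂/5% CO₂/90% N₂, then stained overnight with MitoTracker Red CM-H₂XRos. Confocal imaging counted viable mature gametocytes per imaged area; 5 μM puromycin was the control. Screening used 2 μM in triplicate. Potency used serial dilutions up to 40 μM, three per log, on two independent occasions.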

male GAM exflagellation = test: Male GAM exflagellation of GAM cultures used for membrane feeding; assay type: cell-based, Plasmodium falciparum; conditions: GAM cultures exposed at 3x late-stage IC50
[11] = system: 3D7 (drug-sensitive) ABS parasites; test: Imaging-based asexual blood stage high-throughput assay; assay type: cell-based, Plasmodium falciparum; conditions: read-out: ABS IC50; drug-sensitive 3D7, 72 h
In short: (§1)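 Sorbitol-synchronized parasites were seeded at 2% parasitemia and 0.3% Hct and exposed to test compound for 72 h at 37°C in 5% O₂/5% CO₂/90% N₂. Cells were then permeabilized with 0.01% Triton X-100, 0.001% saponin and 5 mM EDTA, and stained with 0.5 μg/mL DAPI for at least 6 h at room temperature in the dark. Confocal imaging used 405 nm excitation. Parasites were counted from spot size and intensity. Two independent cultures.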

[12] = system: cultured P. berghei liver-stage parasites; conditions: cited from earlier work
[13] = system: P. berghei ANKA MRA868 ABS parasites; test: 4-day Peters test; assay type: in vivo, P. berghei in CD-1 mice; conditions: 4 doses, 96 h post infection
In short: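 Female CD-1 mice (5 weeks old, 22–25 g; four per group) were infected intraperitoneally with 1x10⁶ parasites. The test compound was given intraperitoneally at 2, 24, 48 and 72 h after infection, in 20% DMSO in water. Controls were solvent only and DHA at 30 mg/kg. Parasitemia was read by microscopy at 96 h. Groups were randomized and blinded. The 100 mg/kg groups were tested once.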

[14] = system: NITD609-R^Dd2 clone #2 (PfATP4 mutant line); test: Imaging-based asexual blood stage high-throughput assay; assay type: cell-based, Plasmodium falciparum; conditions: read-out: ABS IC50, 72 h
In short: as §1

[15] = PfMDR1^selY290F (GNF-Pf-5660-2B6H1)

## Clc1ccc2c(N3CCN(CCCN4CCN(c5ccnc6cc(Cl)ccc56)CC4)CC3)ccnc2c1 [piperaquine]
[1]; PfMDR1^edS1075I
  changes in susceptibility: no changes

## ferroquine
[1]; PfMDR1^edS1075I
  changes in susceptibility: no changes

## C[C@H]1[C@@H](O)O[C@@H]2O[C@@]3(C)CC[C@H]4[C@H](C)CC[C@@H]1[C@@]24OO3 [DHA, dihydroartemisinin, reference compound]
[1]; all three mutations (F1072L, S1075I, Y290F)
  fold increased susceptibility versus Dd2-B2: ~ 1.6 fold
[2]
  reduction in oocyst burden: 75%
  reduction in the number of infected mosquitoes: 65%

## CCNCc1cc(Nc2ccnc3cc(Cl)ccc23)ccc1O [md-ADQ, md-amodiaquine]
[1]; PfMDR1^edS1075I
  changes in susceptibility: no changes

## CC1(C)N=C(N)N=C(N)N1OCCCOc1cc(Cl)c(Cl)cc1Cl [WR99210]
Dd2-B2 late rings
  reduction of Hb levels within parasites: no significant changes

## C=C[C@H]1C[N@@]2CC[C@H]1C[C@H]2[C@H](O)c1ccnc2ccc(OC)cc12 [QN, quinine]
[1]
  fold increased susceptibility compared to wild-type Dd2-B2: 1.7 fold
  susceptibility in GNF-Pf-5668-3C4D2 compared to PfMDR1^edF1072L: decreased susceptibility
[1]; PfMDR1^edF1072L
  fold higher susceptibility versus Dd2-B2: 3.6 fold
[1]; PfMDR1^edS1075I
  fold increased susceptibility versus Dd2-B2: 5.1 fold
[1]; [15]
  fold higher susceptibility versus Dd2-B2: 3.7 fold

## CN(C)c1ccc2nc3ccc(=[N+](C)C)cc-3sc2c1 [Methylene Blue, methylene blue]
[3]; read-out: Mean IC50 (lower 95% CI - upper 95% CI) Female carry-over
  IC50: 162 nM
[3]; read-out: Mean IC50 (lower 95% CI - upper 95% CI) Female wash-out
  IC50: 846 nM
[4]; positive control at 3′ the GAM IC50, in words
  transmission-blocking activity: maximal
[5]; read-out: Mean IC50 (lower 95% CI - upper 95% CI) Male carry-over
  IC50: 61.5 nM
[5]; read-out: Mean IC50 (lower 95% CI - upper 95% CI) Male wash-out
  IC50: 147 nM

## OC(c1cc(C(F)(F)F)nc2c(C(F)(F)F)cccc12)C1CCCCN1 (stereo not shown) [MQ, mefloquine]
[1]
  fold increased susceptibility compared to wild-type Dd2-B2: 1.4 fold
  susceptibility in GNF-Pf-5668-3C4D2 compared to PfMDR1^edF1072L: decreased susceptibility
[1]; PfMDR1^edF1072L
  fold higher susceptibility versus Dd2-B2: 3.6 fold
[1]; PfMDR1^edS1075I
  fold increased susceptibility versus Dd2-B2: 1.4 fold
[1]; [15]
  fold higher susceptibility versus Dd2-B2: 2.0 fold
[6]
  Hz and total heme iron levels: reductions
Dd2-B2 parasites
  heme fractionation effect compared to untreated controls: little or no effect
Dd2-B2 parasites; 2′ the IC50
  fold decrease in Hz levels: 1.6 fold
Dd2-B2 late rings
  reduction of Hb levels within parasites: no significant changes

## CCCOC(=O)C1=C(C)NC2=C(C(=O)CC(c3ccc(OC)c(OC)c3)C2)C1c1ccccc1F (stereo not shown) [GNF-Pf-5668]
[7]
  early-stage gametocytocidal activity: potent
[1]; GNF-Pf-5668-selected clone 3C4D2, PfMDR1 F1072L (AB 67%)
  fold increase in IC50 compared to parental Dd2-B2: 37 fold
[8]
  IC50: < 25 nM
[9]
  inhibition of HEK293 cells: < 50%
[2]
  reduction in oocyst burden: No effect
  reduction in the number of infected mosquitoes: No effect
[10]
  late-stage gametocytocidal activity: potent
[4]
  reduction in oocyst density per infected mosquito midgut: 95–99%
  reduction in infection prevalence (percentage of infected mosquitoes): 57%
Male GAM exflagellation
  reduction in male GAM exflagellation rates: 70%
[11]
  IC50: < 25 nM
[12]
  activity against liver-stage parasites: inactive
[13]; 70 mg/kg intraperitoneal
  reduction of parasitemia compared to vehicle-treated mice: 43%
[13]; 100 mg/kg intraperitoneal
  reduction of parasitemia compared to vehicle-treated mice: 91%
[14]
  IC50: < 25 nM

## CCCCN(CCCC)CC(O)c1cc(Cl)cc2c1-c1ccc(Cl)cc1/C2=C/c1ccc(Cl)cc1 (stereo not shown) [LMF, Lumefantrine]
[1]; PfMDR1^edF1072L
  fold higher susceptibility versus Dd2-B2: 3.1 fold
[1]; PfMDR1^edS1075I
  fold increased susceptibility versus Dd2-B2: unchanged
[1]; [15]
  fold higher susceptibility versus Dd2-B2: 1.9 fold
[1]
  susceptibility in GNF-Pf-5668-3C4D2 compared to PfMDR1^edF1072L: decreased susceptibility
[6]
  Hz and total heme iron levels: reduction
Dd2-B2 parasites
  heme fractionation effect compared to untreated controls: little or no effect
Dd2-B2 late rings
  reduction of Hb levels within parasites: no significant changes

## CCNCCCC(C)Nc1ccnc2cc(Cl)ccc12 (stereo not shown) [md-CQ, monodesethyl-CQ]
[1]; PfMDR1^edS1075I
  changes in susceptibility: no changes

## CC(C)(C)c1ccc(O)c(CNC2CCCCC2)c1 [GNF-Pf-5310]
[7]
  early-stage gametocytocidal activity: potent
[8]
  IC50: < 25 nM
[9]
  inhibition of HEK293 cells: < 50%
[10]
  late-stage gametocytocidal activity: potent
[3]; in words
  activity on female gamete formation: no activity
[4]
  reduction in oocyst density per infected mosquito midgut: 73%
  reduction in infection prevalence (percentage of infected mosquitoes): no reduction
Male GAM exflagellation
  reduction in male GAM exflagellation rates: no effect
[11]
  IC50: < 25 nM
[5]; in words
  activity on male gametes / exflagellation: no activity
[14]
  IC50: < 25 nM

## COc1ccc(C2CC(=O)C3=C(C2)NC(C)=C(C(=O)OC(C)C)C3c2ccccc2C)cc1OC (stereo not shown) [GNF-Pf-5640]
[7]
  early-stage gametocytocidal activity: potent
[1]; GNF-Pf-5640-selected clone 2C4C3, PfMDR1 S1075I
  fold increase in IC50 compared to parental Dd2-B2: 77 fold
[1]; GNF-Pf-5640-selected clone 3H9C7, PfMDR1 Y290F
  fold increase in IC50 compared to parental Dd2-B2: 79 fold
[8]
  IC50: < 25 nM
[9]
  inhibition of HEK293 cells: < 50%
[10]
  late-stage gametocytocidal activity: potent
[11]
  IC50: < 25 nM
[12]
  activity against liver-stage parasites: inactive
[14]
  IC50: < 25 nM

## CCN(CC)CCCC(C)Nc1ccnc2cc(Cl)ccc12 (stereo not shown) [CQ, chloroquine]
[1]; PfMDR1^edS1075I
  changes in susceptibility: no changes

From PMC5708124 (Nature microbiology, 2017)
